Reference: ChEMBL document CHEMBL1268908, “Design, synthesis, radiolabeling, and in vivo evaluation of carbon-11 labeled N-[2-[4-(3-cyanopyridin-2-yl)piperazin-1-yl]ethyl]-3-methoxybenzamide, a potential positron emission tomography tracer for the dopamine D(4) receptors” (J Med Chem, 2010)

What was measured:
[1] = Biodistribution in rhesus monkey cerebellum at 150.3 MBq, iv after 21 mins; type: ADME, organism-based, Macaca mulatta; conditions: in vivo, 0.35 h
Procedure, shortened: (§1)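 Male rhesus monkey under ketamine (10 mg/kg im) with head fixation. After a 20 min 68Ge-68Ga transmission scan, the [11C]-labelled tracer in saline (pH 7.4) was injected iv, at 2.9 TBq/μmol specific radioactivity at injection. A dynamic 3D PET scan followed over 90 min (6×0.5, 7×1, 20×2, 8×5 min frames). Regions were defined on T1-weighted 1.5 T MRI, and uptake is given as %ID/mL.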

[2] = Biodistribution in rhesus monkey occipital lobe at 150.3 MBq, iv after 4.5 mins; type: ADME, organism-based, Macaca mulatta; conditions: in vivo, 0.075 h
Procedure, shortened: (§2)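 Male rhesus monkey under ketamine 10 mg/kg im, head fixed; 20 min 68Ge-68Ga transmission scan, then 90 min dynamic 3D PET (6×0.5, 7×1, 20×2, 8×5 min frames) after iv [11C]-labelled tracer in saline, specific radioactivity about 2.9 TBq/μmol at injection. Regions defined on T1-weighted MRI; uptake expressed as % injected dose per mL.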

[3] = Biodistribution in rhesus monkey retina at 150.3 MBq, iv after 19 mins; type: ADME, organism-based, Macaca mulatta; conditions: in vivo
Hippocampus [4] = test: Biodistribution in rhesus monkey hippocampus at 150.3 MBq, iv after 2.75 mins; type: ADME, organism-based, Macaca mulatta; conditions: in vivo, 165 s
Procedure, shortened: (§3)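 Single male rhesus monkey anesthetized with ketamine 10 mg/kg im, head fixed. Attenuation correction by 20 min 68Ge-68Ga transmission scan. [11C]-tracer in saline (pH 7.4) given iv, specific radioactivity 2.9 TBq/μmol at injection. Dynamic 3D PET emission scan over 90 min in frames of 0.5 to 5 min. MRI T1 images used to define VOIs. Uptake expressed as […].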

[5] = Biodistribution in rhesus monkey entorhinal cortex at 150.3 MBq, iv after 52.5 mins; type: ADME, organism-based, Macaca mulatta; conditions: in vivo, 0.875 h; procedure, shortened: as §3
[6] = Biodistribution in rhesus monkey occipital lobe at 150.3 MBq, iv after 5.5 mins; type: ADME, organism-based, Macaca mulatta; conditions: in vivo
[7] = Biodistribution in rhesus monkey retina at 150.3 MBq, iv after 37 mins; type: ADME, organism-based, Macaca mulatta; conditions: in vivo
[8] = Biodistribution in rhesus monkey entorhinal cortex at 150.3 MBq, iv after 25 mins; type: ADME, organism-based, Macaca mulatta; conditions: in vivo; procedure, shortened: as §3
[9] = Biodistribution in rhesus monkey cerebellum at 150.3 MBq, iv after 47 mins; type: ADME, organism-based, Macaca mulatta; conditions: in vivo; procedure, shortened: as §1
[10] = Biodistribution in rhesus monkey cingulate cortex at 150.3 MBq, iv after 7.5 mins; type: ADME, organism-based, Macaca mulatta; conditions: in vivo, 0.125 h; procedure, shortened: as §3
[11] = Biodistribution in rhesus monkey cingulate cortex at 150.3 MBq, iv after 4.5 mins; type: ADME, organism-based, Macaca mulatta; conditions: in vivo, 0.075 h; procedure, shortened: as §1
[12] = Biodistribution in rhesus monkey cingulate cortex at 150.3 MBq, iv after 13 mins; type: ADME, organism-based, Macaca mulatta; conditions: in vivo; procedure, shortened: as §1
[13] = Biodistribution in rhesus monkey cingulate cortex at 150.3 MBq, iv after 39 mins; type: ADME, organism-based, Macaca mulatta; conditions: in vivo, 0.65 h; procedure, shortened: as §1
[14] = Biodistribution in rhesus monkey cerebellum at 150.3 MBq, iv after 72.5 mins; type: ADME, organism-based, Macaca mulatta; conditions: in vivo; procedure, shortened: as §1
Hippocampus [15] = test: Biodistribution in rhesus monkey hippocampus at 150.3 MBq, iv after 6.5 mins; type: ADME, organism-based, Macaca mulatta; conditions: in vivo; procedure, shortened: as §2
[16] = Biodistribution in rhesus monkey retina at 150.3 MBq, iv after 45 mins; type: ADME, organism-based, Macaca mulatta; conditions: in vivo, 0.75 h
[17] = Biodistribution in rhesus monkey occipital lobe at 150.3 MBq, iv after 3.5 mins; type: ADME, organism-based, Macaca mulatta; conditions: in vivo; procedure, shortened: as §2
[18] = Biodistribution in rhesus monkey retina at 150.3 MBq, iv after 82.5 mins; type: ADME, organism-based, Macaca mulatta; conditions: in vivo, 1.375 h
[19] = Biodistribution in rhesus monkey cingulate cortex at 150.3 MBq, iv after 25 mins; type: ADME, organism-based, Macaca mulatta; conditions: in vivo; procedure, shortened: as §1
Striatum [20] = test: Biodistribution in rhesus monkey striatum at 150.3 MBq, iv after 7.5 mins; type: ADME, organism-based, Macaca mulatta; conditions: in vivo, 0.125 h
Hippocampus [21] = test: Biodistribution in rhesus monkey hippocampus at 150.3 MBq, iv after 49 mins; type: ADME, organism-based, Macaca mulatta; conditions: in vivo; procedure, shortened: as §2
Hippocampus [22] = test: Biodistribution in rhesus monkey hippocampus at 150.3 MBq, iv after 82.5 mins; type: ADME, organism-based, Macaca mulatta; conditions: in vivo, 1.375 h; procedure, shortened: as §2
Hippocampus [23] = test: Biodistribution in rhesus monkey hippocampus at 150.3 MBq, iv after 37 mins; type: ADME, organism-based, Macaca mulatta; conditions: in vivo; procedure, shortened: as §2
[24] = Biodistribution in rhesus monkey occipital lobe at 150.3 MBq, iv after 52.5 mins; type: ADME, organism-based, Macaca mulatta; conditions: in vivo, 0.875 h
[25] = Biodistribution in rhesus monkey cingulate cortex at 150.3 MBq, iv after 77.5 mins; type: ADME, organism-based, Macaca mulatta; conditions: in vivo; procedure, shortened: as §3
Hippocampus [26] = test: Biodistribution in rhesus monkey hippocampus at 150.3 MBq, iv after 13 mins; type: ADME, organism-based, Macaca mulatta; conditions: in vivo; procedure, shortened: as §3
Striatum [27] = test: Biodistribution in rhesus monkey striatum at 150.3 MBq, iv after 37 mins; type: ADME, organism-based, Macaca mulatta; conditions: in vivo
[28] = Biodistribution in rhesus monkey retina at 150.3 MBq, iv after 29 mins; type: ADME, organism-based, Macaca mulatta; conditions: in vivo
Striatum [29] = test: Biodistribution in rhesus monkey striatum at 150.3 MBq, iv after 17 mins; conditions: in vivo
Striatum [30] = test: Biodistribution in rhesus monkey striatum at 150.3 MBq, iv after 5.5 mins; type: ADME, organism-based, Macaca mulatta; conditions: in vivo
[31] = Biodistribution in rhesus monkey occipital lobe at 150.3 MBq, iv after 9.5 mins; type: ADME, organism-based, Macaca mulatta; conditions: in vivo
Striatum [32] = test: Biodistribution in rhesus monkey striatum at 150.3 MBq, iv after 1.75 mins; type: ADME, organism-based, Macaca mulatta; conditions: in vivo, 105 s
[33] = Biodistribution in rhesus monkey cingulate cortex at 150.3 MBq, iv after 19 mins; type: ADME, organism-based, Macaca mulatta; conditions: in vivo; procedure, shortened: as §1
Hippocampus [34] = test: Biodistribution in rhesus monkey hippocampus at 150.3 MBq, iv after 47 mins; type: ADME, organism-based, Macaca mulatta; conditions: in vivo; procedure, shortened: as §2
[35] = Biodistribution in rhesus monkey retina at 150.3 MBq, iv after 3.5 mins; type: ADME, organism-based, Macaca mulatta; conditions: in vivo
[36] = Biodistribution in rhesus monkey occipital lobe at 150.3 MBq, iv after 41 mins; type: ADME, organism-based, Macaca mulatta; conditions: in vivo
Procedure, shortened: (§4)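 A male rhesus monkey was anaesthetised with ketamine 10 mg/kg im and placed in a head fixation device. A 20 min 68Ge-68Ga transmission scan was run for attenuation correction. Radiotracer in saline (pH 7.4) was given iv, about 52 pmol (18 ng), at 2.9 TBq/μmol at injection. A dynamic 3D PET scan followed for 90 min. Regional VOIs were defined on a T1-weighted MRI, with uptake expressed as %ID/mL.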

[37] = Biodistribution in rhesus monkey retina at 150.3 MBq, iv after 25 mins; type: ADME, organism-based, Macaca mulatta; conditions: in vivo
Hippocampus [38] = test: Biodistribution in rhesus monkey hippocampus at 150.3 MBq, iv after 23 mins; type: ADME, organism-based, Macaca mulatta; conditions: in vivo; procedure, shortened: as §3
[39] = Biodistribution in rhesus monkey cingulate cortex at 150.3 MBq, iv after 6.5 mins; type: ADME, organism-based, Macaca mulatta; conditions: in vivo; procedure, shortened: as §3
[40] = Biodistribution in rhesus monkey occipital lobe at 150.3 MBq, iv after 49 mins; type: ADME, organism-based, Macaca mulatta; conditions: in vivo; procedure, shortened: as §4
[41] = Biodistribution in rhesus monkey entorhinal cortex at 150.3 MBq, iv after 27 mins; type: ADME, organism-based, Macaca mulatta; conditions: in vivo, 0.45 h; procedure, shortened: as §3
Striatum [42] = test: Biodistribution in rhesus monkey striatum at 150.3 MBq, iv after 67.5 mins; type: ADME, organism-based, Macaca mulatta; conditions: in vivo, 1.125 h
[43] = Biodistribution in rhesus monkey entorhinal cortex at 150.3 MBq, iv after 0.75 mins; type: ADME, organism-based, Macaca mulatta; conditions: in vivo, 45 s; procedure, shortened: as §3
Striatum [44] = test: Biodistribution in rhesus monkey striatum at 150.3 MBq, iv after 39 mins; type: ADME, organism-based, Macaca mulatta; conditions: in vivo, 0.65 h
[45] = Biodistribution in rhesus monkey entorhinal cortex at 150.3 MBq, iv after 19 mins; type: ADME, organism-based, Macaca mulatta; conditions: in vivo; procedure, shortened: as §3

- Drug uptake [1]: 16.76 kBq/ml
- Drug uptake [2]: 33.71 kBq/ml
- Drug uptake [3]: 53.57 kBq/ml
- Drug uptake (Hippocampus [4]): 47.34 kBq/ml
- Drug uptake [5]: 9.01 kBq/ml
- Drug uptake [6]: 32.15 kBq/ml
- Drug uptake [7]: 57.39 kBq/ml
- Drug uptake [8]: 17.3 kBq/ml
- Drug uptake [9]: 10.15 kBq/ml
- Drug uptake [10]: 32.75 kBq/ml
- Drug uptake [11]: 39.8367 kBq/ml
- Drug uptake [12]: 22.54 kBq/ml
- Drug uptake [13]: 11.74 kBq/ml
- Drug uptake [14]: 8.18 kBq/ml
- Drug uptake (Hippocampus [15]): 37.33 kBq/ml
- Drug uptake [16]: 56.64 kBq/ml
- Drug uptake [17]: 37.15 kBq/ml
- Drug uptake [18]: 52.3 kBq/ml
- Drug uptake [19]: 16.82 kBq/ml
- Drug uptake (Striatum [20]): 34.7 kBq/ml
- Drug uptake (Hippocampus [21]): 9.828 kBq/ml
- Drug uptake (Hippocampus [22]): 8.042 kBq/ml
- Drug uptake (Hippocampus [23]): 12.43 kBq/ml
- Drug uptake [24]: 9.487 kBq/ml
- Drug uptake [25]: 9.3 kBq/ml
- Drug uptake (Hippocampus [26]): 23.13 kBq/ml
- Drug uptake (Striatum [27]): 12.6 kBq/ml
- Drug uptake [28]: 56.95 kBq/ml
- Drug uptake (Striatum [29]): 20.6138 kBq/ml
- Drug uptake (Striatum [30]): 39.4 kBq/ml
- Drug uptake [31]: 25.01 kBq/ml
- Drug uptake (Striatum [32]): 56.85 kBq/ml
- Drug uptake [33]: 18.84 kBq/ml
- Drug uptake (Hippocampus [34]): 9.35 kBq/ml
- Drug uptake [35]: 39.59 kBq/ml
- Drug uptake [36]: 9.836 kBq/ml
- Drug uptake [37]: 56.02 kBq/ml
- Drug uptake (Hippocampus [38]): 17.98 kBq/ml
- Drug uptake [39]: 35.15 kBq/ml
- Drug uptake [40]: 9.036 kBq/ml
- Drug uptake [41]: 14.48 kBq/ml
- Drug uptake (Striatum [42]): 9.576 kBq/ml
- Drug uptake [43]: 36.57 kBq/ml
- Drug uptake (Striatum [44]): 11.52 kBq/ml
- Drug uptake [45]: 21.93 kBq/ml
Structure (SMILES): [11CH3]Oc1cccc(C(=O)NCCN2CCN(c3ncccc3C#N)CC2)c1
